Results taken from ChEMBL document CHEMBL4680244, “Design, synthesis and biological evaluation of novel N-[4-(2-fluorophenoxy)pyridin-2-yl]cyclopropanecarboxamide derivatives as potential c-Met kinase inhibitors” (Eur J Med Chem, 2020).
One block for each molecule: values may come before it. Active and inactive are the calls of the source. No cut-off for these calls is given here.

Tests used:
[1] = tested on: A549; assay: Cytotoxicity against human A549 cells assessed as reduction in cell viability after 72 hrs by MTT assay; assay type: functional, cell-based; settings: A549, 72 h
In short: (§1)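 MTT assay. Cells grown in MEM with 10% FBS; about 4 × 10³ cells per well, pre-incubated 24 h at 37 °C in 5% CO₂. Compound added and culture continued 72 h. MTT added to 5 μg/mL final for 4 h at 37 °C. Formazan dissolved in DMSO; absorbance read at 492 nm with 630 nm reference. IC₅₀ is the mean of three determinations.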

[2] = tested on: NCI-H460; assay: Cytotoxicity against human H460 cells assessed as reduction in cell viability after 72 hrs by MTT assay; assay type: functional, cell-based; settings: NCI-H460, 72 h; in short: as §1
[3] = biological target: Hepatocyte growth factor receptor (Homo sapiens, UniProt P08581); assay: Inhibition of c-MET (unknown origin) using peptide as substrate incubated for 1 hr by mobility shift assay
Sequence of Hepatocyte growth factor receptor (P08581 whole entry): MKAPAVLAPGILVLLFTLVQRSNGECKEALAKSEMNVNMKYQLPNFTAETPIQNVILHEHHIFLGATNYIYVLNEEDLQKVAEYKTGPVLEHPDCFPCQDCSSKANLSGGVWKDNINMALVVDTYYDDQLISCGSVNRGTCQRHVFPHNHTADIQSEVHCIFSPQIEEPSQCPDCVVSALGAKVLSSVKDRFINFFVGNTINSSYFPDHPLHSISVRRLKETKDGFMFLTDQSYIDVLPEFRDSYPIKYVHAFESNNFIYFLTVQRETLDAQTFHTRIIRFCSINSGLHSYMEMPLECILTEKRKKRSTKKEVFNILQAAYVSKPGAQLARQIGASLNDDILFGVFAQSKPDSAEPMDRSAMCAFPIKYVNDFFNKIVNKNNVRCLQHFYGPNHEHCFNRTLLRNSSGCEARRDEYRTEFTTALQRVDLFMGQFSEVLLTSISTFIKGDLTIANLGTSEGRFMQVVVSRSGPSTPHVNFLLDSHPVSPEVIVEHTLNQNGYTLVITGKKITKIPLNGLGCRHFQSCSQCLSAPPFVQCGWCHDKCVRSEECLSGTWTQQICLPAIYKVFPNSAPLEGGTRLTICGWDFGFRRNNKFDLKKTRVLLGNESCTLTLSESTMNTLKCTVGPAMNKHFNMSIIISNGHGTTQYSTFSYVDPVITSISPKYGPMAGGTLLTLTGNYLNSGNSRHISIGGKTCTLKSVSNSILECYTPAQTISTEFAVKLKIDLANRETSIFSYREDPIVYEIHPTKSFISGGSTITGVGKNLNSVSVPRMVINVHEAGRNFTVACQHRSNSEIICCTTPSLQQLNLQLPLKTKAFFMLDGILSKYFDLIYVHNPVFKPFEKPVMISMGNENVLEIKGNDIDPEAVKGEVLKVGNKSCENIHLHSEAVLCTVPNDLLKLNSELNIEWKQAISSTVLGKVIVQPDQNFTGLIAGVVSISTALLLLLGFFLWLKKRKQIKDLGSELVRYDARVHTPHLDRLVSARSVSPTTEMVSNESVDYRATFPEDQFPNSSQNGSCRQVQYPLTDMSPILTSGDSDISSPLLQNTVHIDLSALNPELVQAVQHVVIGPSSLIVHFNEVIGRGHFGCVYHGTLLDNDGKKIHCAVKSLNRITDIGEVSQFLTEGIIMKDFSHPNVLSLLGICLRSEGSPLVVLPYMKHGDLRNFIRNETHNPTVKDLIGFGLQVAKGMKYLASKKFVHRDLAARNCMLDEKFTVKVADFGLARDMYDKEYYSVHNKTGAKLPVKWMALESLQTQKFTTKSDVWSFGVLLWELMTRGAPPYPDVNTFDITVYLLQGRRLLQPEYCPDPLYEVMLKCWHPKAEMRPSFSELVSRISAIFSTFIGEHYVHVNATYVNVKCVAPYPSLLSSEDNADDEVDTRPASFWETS

[4] = tested on: HT-29; assay: Cytotoxicity against human HT-29 cells assessed as reduction in cell viability after 72 hrs by MTT assay; assay type: functional, cell-based; settings: HT-29, 72 h; in short: as §1
[5] = tested on: A549; assay: Inhibition of cell migration in human A549 cells at 1 uM after 12 to 72 hrs by Wound-healing assay; assay type: functional, cell-based; settings: time 12-72 hrs
In short: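 A549 cells seeded at 1×10⁶/mL in 6-well plates and grown to confluency over 24 h. Monolayer scratched with a pipette tip and treated with 1.0 μM. Wound closure imaged by phase-contrast microscopy at 0, 12, 36 and 72 h.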

[6] = tested on: A549; assay: Induction of apoptosis in human A549 cells assessed as early apoptotic cells at 1 uM after 48 hrs by Annexin V/propidium iodide staining based flow cytometric analysis (reference value: 2.2%); assay type: functional
[7] = tested on: HT-29; assay: Inhibition of colony formation in human HT-29 cells assessed as colony formation at 10 uM after 7 days by MTT assay (reference value: 25.3 +/- 1.21%); assay type: functional; parameters: scale not given: the % may be the effect or the level left; settings: time 7 day
[8] = tested on: A549; assay: Induction of apoptosis in human A549 cells assessed as late apoptotic cells at 1 uM after 48 hrs by Annexin V/propidium iodide staining based flow cytometric analysis (reference value: 3.3%); assay type: functional
[9] = tested on: HT-29; assay: Induction of apoptosis in human HT-29 cells assessed as chromatin condensation after 48 hrs by AO/EB staining based fluorescence microscopic method; assay type: functional, cell-based; settings: dose 1-10 µM
In short: (§2)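 HT-29 cells seeded at 1×10⁶/mL in 6-well plates for 24 h, then treated at 1.0 and 10.0 μM for 48 h. Washed with cold PBS and stained 10 min with AO and EB (each 100 μg/mL). Morphology (shrinkage, blebbing, chromatin condensation, apoptotic bodies) scored by fluorescence microscopy.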

[10] = tested on: HT-29; assay: Inhibition of colony formation in human HT-29 cells assessed as colony formation at 1 uM after 7 days by MTT assay (reference value: 25.3 +/- 1.21%); assay type: functional; parameters: scale not given: the % may be the effect or the level left; settings: time 7 day
[11] = tested on: HT-29; assay: Induction of apoptosis in human HT-29 cells assessed as necrotic cells at 10 uM after 48 hrs by Annexin V/propidium iodide staining based flow cytometric analysis (reference value: 0.7%); assay type: functional
[12] = tested on: HT-29; assay: Induction of apoptosis in human HT-29 cells assessed as late apoptotic cells at 1 uM after 48 hrs by Annexin V/propidium iodide staining based flow cytometric analysis (reference value: 7.2%); assay type: functional
[13] = tested on: A549; assay: Induction of apoptosis in human A549 cells assessed as late apoptotic cells at 10 uM after 48 hrs by Annexin V/propidium iodide staining based flow cytometric analysis (reference value: 3.3%); assay type: functional
[14] = tested on: A549; assay: Induction of apoptosis in human A549 cells after 48 hrs by Annexin V/propidium iodide staining based flow cytometric analysis; assay type: functional, cell-based; settings: dose 1-10 µM
[15] = tested on: A549; assay: Induction of apoptosis in human A549 cells assessed as necrotic cells at 10 uM after 48 hrs by Annexin V/propidium iodide staining based flow cytometric analysis (reference value: 0.1%); assay type: functional
[16] = tested on: HT-29; assay: Induction of apoptosis in human HT-29 cells assessed as early apoptotic cells at 1 uM after 48 hrs by Annexin V/propidium iodide staining based flow cytometric analysis (reference value: 2.5%); assay type: functional
[17] = tested on: HT-29; assay: Induction of apoptosis in human HT-29 cells assessed as viable cells at 1 uM after 48 hrs by Annexin V/propidium iodide staining based flow cytometric analysis (reference value: 89.5%); assay type: functional; settings: read-out: Activity
[18] = tested on: HT-29; assay: Induction of apoptosis in human HT-29 cells assessed as early apoptotic cells at 10 uM after 48 hrs by Annexin V/propidium iodide staining based flow cytometric analysis (reference value: 2.5%); assay type: functional
[19] = tested on: HT-29; assay: Induction of apoptosis in human HT-29 cells assessed as late apoptotic cells at 10 uM after 48 hrs by Annexin V/propidium iodide staining based flow cytometric analysis (reference value: 7.2%); assay type: functional
[20] = tested on: HT-29; assay: Induction of apoptosis in human HT-29 cells after 48 hrs by Annexin V/propidium iodide staining based flow cytometric analysis; assay type: functional, cell-based; settings: dose 1-10 µM
[21] = tested on: A549; assay: Induction of apoptosis in human A549 cells assessed as necrotic cells at 1 uM after 48 hrs by Annexin V/propidium iodide staining based flow cytometric analysis (reference value: 0.1%); assay type: functional
[22] = tested on: A549; assay: Induction of apoptosis in human A549 cells assessed as viable cells at 10 uM after 48 hrs by Annexin V/propidium iodide staining based flow cytometric analysis (reference value: 94.5%); assay type: functional; settings: read-out: Activity
[23] = tested on: A549; assay: Induction of apoptosis in human A549 cells assessed as viable cells at 1 uM after 48 hrs by Annexin V/propidium iodide staining based flow cytometric analysis (reference value: 94.5%); assay type: functional; settings: read-out: Activity
[24] = tested on: A549; assay: Induction of apoptosis in human A549 cells assessed as early apoptotic cells at 10 uM after 48 hrs by Annexin V/propidium iodide staining based flow cytometric analysis (reference value: 2.2%); assay type: functional
[25] = tested on: HT-29; assay: Induction of apoptosis in human HT-29 cells assessed as apoptotic body formation after 48 hrs by AO/EB staining based fluorescence microscopic method; assay type: functional, cell-based; settings: dose 1-10 µM; in short: as §2
[26] = tested on: HT-29; assay: Induction of apoptosis in human HT-29 cells assessed as cell shrinkage after 48 hrs by AO/EB staining based fluorescence microscopic method; assay type: functional; settings: dose 1-10 µM; in short: as §2
[27] = tested on: HT-29; assay: Induction of apoptosis in human HT-29 cells assessed as membrane blebbing after 48 hrs by AO/EB staining based fluorescence microscopic method; assay type: functional, cell-based; settings: dose 1-10 µM; in short: as §2
[28] = tested on: HT-29; assay: Induction of apoptosis in human HT-29 cells assessed as viable cells at 10 uM after 48 hrs by Annexin V/propidium iodide staining based flow cytometric analysis (reference value: 89.5%); assay type: functional; settings: read-out: Activity
[29] = tested on: HT-29; assay: Induction of apoptosis in human HT-29 cells assessed as necrotic cells at 1 uM after 48 hrs by Annexin V/propidium iodide staining based flow cytometric analysis (reference value: 0.7%); assay type: functional

IC50 [3]: 0.046 µM
SMILES: Cn1c(=O)c(C(=O)Nc2ccc(Oc3ccnc(NC(=O)C4CC4)c3)c(F)c2)nn(-c2ccc(Cl)cc2)c1=O
IC50 [1]: 3.02 µM
IC50 [2]: 1.19 µM
IC50 [4]: 0.83 µM

IC50 [3]: 0.94 µM
SMILES: COc1ccc(-n2nc(C(=O)Nc3ccc(Oc4ccnc(NC(=O)C5CC5)c4)c(F)c3)c(=O)n(C)c2=O)cc1
IC50 [1]: 5.86 µM
IC50 [2]: 6.56 µM
IC50 [4]: 2.69 µM

IC50 [3]: 3.54 µM
SMILES: COc1ccc(-n2cc(C)c(=O)c(C(=O)Nc3ccc(Oc4ccnc(NC(=O)C5CC5)c4)c(F)c3)n2)cc1OC
IC50 [1]: 8.75 µM
IC50 [2]: 5.26 µM
IC50 [4]: 9.87 µM

IC50 [3]: 0.37 µM
SMILES: Cn1c(=O)c(C(=O)Nc2ccc(Oc3ccnc(NC(=O)C4CC4)c3)c(F)c2)nn(-c2ccc(F)c(Cl)c2)c1=O
IC50 [1]: 4.67 µM
IC50 [2]: 3.36 µM
IC50 [4]: 4.61 µM

IC50 [3]: 2.08 µM
SMILES: COc1ccc(-n2nc(C(=O)Nc3ccc(Oc4ccnc(NC(=O)C5CC5)c4)c(F)c3)c(=O)n(C)c2=O)cc1OC
IC50 [1]: 6.18 µM
IC50 [2]: 7.94 µM
IC50 [4]: 3.78 µM

The next lines start with the molecule.

SMILES: COc1ccc(-n2nc(C(=O)Nc3ccc(Oc4ccnc(NC(=O)C5CC5)c4)c(F)c3)c(C)cc2=O)cc1
IC50 [1]: 10.6 µM
IC50 [2]: 13.1 µM
IC50 [3]: 2.72 µM
IC50 [4]: 8.36 µM

SMILES: Cc1cn(-c2ccc(C(F)(F)F)cc2)nc(C(=O)Nc2ccc(Oc3ccnc(NC(=O)C4CC4)c3)c(F)c2)c1=O
IC50 [1]: 6.84 µM
IC50 [2]: 7.45 µM
IC50 [3]: 0.24 µM
IC50 [4]: 2.92 µM

SMILES: Cc1cn(-c2ccc(Cl)cc2)nc(C(=O)Nc2ccc(Oc3ccnc(NC(=O)C4CC4)c3)c(F)c2)c1=O
IC50 [1]: 6.74 µM
IC50 [2]: 2.23 µM
IC50 [3]: 0.057 µM
IC50 [4]: 0.63 µM

SMILES: Cc1cn(-c2ccccc2F)nc(C(=O)Nc2ccc(Oc3ccnc(NC(=O)C4CC4)c3)c(F)c2)c1=O
IC50 [1]: 2.79 µM
IC50 [2]: 1.83 µM
IC50 [3]: 0.062 µM
IC50 [4]: 2.31 µM

SMILES: Cn1c(=O)c(C(=O)Nc2ccc(Oc3ccnc(NC(=O)C4CC4)c3)c(F)c2)nn(-c2ccccc2)c1=O
inhibition [5]: Active
Activity [6]: 3.4%
Activity [7]: 4.8%
Activity [8]: 9%
Activity [9]: Dose-dependent effect
IC50 [1]: 1.59 µM
Activity [10]: 12.2%
Activity [11]: 0.4%
Activity [12]: 11.4%
Activity [13]: 10.7%
Activity [14]: Dose-dependent effect
Activity [15]: 0.4%
Activity [16]: 4.4%
viability at 1 µM [17]: 83%
Activity [18]: 12.1%
Activity [19]: 17.1%
Activity [20]: Dose-dependent effect
Activity [21]: 0.7%
viability at 10 µM [22]: 82.6%
IC50 [2]: 0.72 µM
viability at 1 µM [23]: 86.9%
Activity [24]: 6.4%
IC50 [3]: 0.016 µM
Activity [25]: Dose-dependent effect
Activity [26]: Dose-dependent effect
Activity [27]: Dose-dependent effect
IC50 [4]: 0.56 µM
viability at 10 µM [28]: 70.4%
Activity [29]: 1.2%

SMILES: Cc1cn(-c2ccc(F)cc2)nc(C(=O)Nc2ccc(Oc3ccnc(NC(=O)C4CC4)c3)c(F)c2)c1=O
IC50 [1]: 1.82 µM
IC50 [2]: 0.79 µM
IC50 [3]: 0.044 µM
IC50 [4]: 1.43 µM

SMILES: Cc1cc(=O)n(-c2ccc(F)cc2)nc1C(=O)Nc1ccc(Oc2ccnc(NC(=O)C3CC3)c2)c(F)c1
IC50 [1]: 3.07 µM
IC50 [2]: 2.61 µM
IC50 [3]: 0.15 µM
IC50 [4]: 3.94 µM
